# Screens as filed in PubChem.
# Shown are actives, neighbours in structure and some others; about 1.9% of the full set was active somewhere.
# PLC-beta3 inh: blocks human PLC-beta3 enzyme activity; Purified PLC-beta3, fluorogenic substrate, fluorescence; inhibition, % at 12.2 µM; hit rate 0.18% among 370,000; AID 720704; in the data active = inhibition above about 11%;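 also: 0% = median of compound wells on plate and 100% = full blocker control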
# ASAP1 GAP inh: ASAP1 ArfGAP inhibition; AID 624377; hit rate 0.19% among 360,000; ASAP1-stimulated ARF1 GTP hydrolysis, GDP FP detection; inhibition, % at 16.5 µM; in the data active = inhibition above about 25%;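 also: 0% = vehicle with enzyme and substrate and 100% = no enzyme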
# sPLA2-III inh: Blocks human group III sPLA2 activity. Q9NZ20. QFRET BODIPY PC-A2 liposome hydrolysis, fluorescence. inhibition, % at 12.2 µM. hit rate 0.56% among 370,000. AID 743126;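 active = inhibition above mean plus 3 SD of compounds lying within the high and low control bounds, cut at about 19% in these data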;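 also: 0% = median of test compound wells and 100% = no enzyme DMSO wells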
# ARFGAP1 inhibitor: inhibits rat ARF GTPase activating protein 1; Q62848; Arfgap1-stimulated ARF1 GTP hydrolysis, GDP FP detection; inhibition, % at 16.5 µM; hit rate 0.26% among 360,000; AID 651572;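 active = inhibition above a per-plate limit, mean inhibition of low control wells plus 3 SD, cut at about 25% in these data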;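 also: 0% = DMSO wells with enzyme and 100% = wells lacking Arfgap1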
# Target sequence (Q62848 1-136 limits assumed): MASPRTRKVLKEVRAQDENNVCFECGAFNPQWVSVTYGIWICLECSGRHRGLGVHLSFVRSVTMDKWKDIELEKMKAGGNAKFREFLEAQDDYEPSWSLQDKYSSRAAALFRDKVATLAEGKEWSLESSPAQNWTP
#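 Repeats: one replicate per compound; assay system: rat Arfgap1 catalytic domain, aa 1-136; times: enzyme reaction 120 min at 25 °C after 20 min preincubation; detection: FP of antibody-bound GDP Alexa 633 tracer, ex 620/em 688 nm; benchmarks: high control wells lacking Arfgap1, low control full reaction with DMSO; reagent: human ARF1(Δ1-17)-GTP substrate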
# PLC-gamma1 inh: PLC-gamma1 (human) inhibition, primary screen | P19174 | purified PLC-gamma1, fluorogenic substrate, fluorescence | inhibition, % at 12.2 µM | hit rate 0.84% among 370,000; in the data active = inhibition above about 9.5%
# ASAP1 GAP conf: confirmation of human ASAP1 inhibitors; shares compounds with ASAP1 GAP inh; ASAP1-stimulated Arf1 GTPase, GDP fluorescence polarization; inhibition, % at 16.5 µM; hit rate 37% among 620; AID 624431;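 active = mean inhibition over triplicates exceeds the hit threshold derived for the earlier primary screening run, cut at about 25% in these data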
# ARFGAP1 confirm: rat ARFGAP1 inhibition, confirmed; ARFGAP1-stimulated ARF1 GTP hydrolysis, GDP tracer FP; AID 651608; inhibition, % at 16.5 µM; shares compounds with ARFGAP1 inhibitor; hit rate 30% among 890;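 active = average inhibition over triplicates above the hit cutoff set in the earlier primary screen, cut at about 25% in these data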;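 also: 0% = Arfgap1 plus ARF1-GTP with DMSO and 100% = wells lacking Arfgap1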
# Target sequence (Q62848 whole entry, looked up): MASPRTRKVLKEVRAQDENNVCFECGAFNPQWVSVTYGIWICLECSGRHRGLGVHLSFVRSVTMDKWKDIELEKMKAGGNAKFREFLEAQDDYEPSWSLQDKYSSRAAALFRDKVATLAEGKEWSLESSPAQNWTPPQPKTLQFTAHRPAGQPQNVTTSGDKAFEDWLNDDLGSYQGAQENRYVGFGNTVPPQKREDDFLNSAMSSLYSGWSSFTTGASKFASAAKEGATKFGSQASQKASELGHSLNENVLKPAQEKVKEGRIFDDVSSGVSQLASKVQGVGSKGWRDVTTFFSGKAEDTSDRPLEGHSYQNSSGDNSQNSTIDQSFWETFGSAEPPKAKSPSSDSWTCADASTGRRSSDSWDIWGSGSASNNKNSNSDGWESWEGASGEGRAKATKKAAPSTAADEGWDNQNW
# * hit, by the source's call; nt = not tested or not shown; + = active, no number.
SMILES,PLC-beta3 inh,ASAP1 GAP inh,sPLA2-III inh,ARFGAP1 inhibitor,PLC-gamma1 inh,ASAP1 GAP conf,ARFGAP1 confirm
Cc1cc(N2CCN(C(=O)OC(C)(C)C)C[C@H]2C)ccc1N1CCS(=O)(=O)CC1,1,7,6,3,0,nt,nt
Cc1cccc(/N=C/c2sc3ccccc3c2O)n1,-25,28*,1,21,-12,16,nt
NCCCC[C@@H](C(=O)N1CCNCC1)n1cc([C@@H](N)CC(N)=O)nn1,-2,2,15,3,3,nt,nt
O=C(/C=C/c1ccco1)Nc1ccc(-c2nc3ccccc3[nH]2)cc1,-81,28*,-2,88*,-74,71*,139*
COc1ccccc1C(=O)O/N=C1/CCCc2c1ccc(OC)c2[N+](=O)[O-],0,-15,-6,-10,-2,nt,nt
CN(C)CCNC(=O)c1cccc(-c2cnc3c(NC=O)cc(/C=C/c4ccccc4)cn23)c1,-244,42*,-27,34*,-171,37*,45*
O=C(CSc1ccc(-c2ccc3c(c2)OCO3)nn1)Nc1nccs1,-5,132*,1,46*,-2,75*,135*
O=C(NCCc1ccccc1Cl)[C@@H]1CCCN1C(=O)[C@H](Cc1cccnc1)NC(=O)N1CCOCC1,4,-4,-23,-1,4,nt,nt
CCN(CC)CCOC(=O)c1ccc(N/C=C(/C#N)c2nc(-c3ccc(OC)cc3)cs2)cc1,-12,48*,-11,28*,0,51*,55*
Cc1cc2cc(CNC(=O)Nc3ccc(Cl)c(Cl)c3)ccc2n1C,-29,42*,9,74*,-22,14,8
CCCOc1ccc(C(=O)N2CCC(Oc3cccnc3)CC2)cc1,4,nt,-3,nt,0,nt,nt
Cc1cccc(OCC(=O)Nc2cc(Cl)ccc2-n2cncn2)c1C,-8,-13,-1,4,-6,nt,nt
CC(=O)Nc1ccc(NC(=O)c2ccc(-c3ccc([N+](=O)[O-])cc3)o2)cc1,-7,130*,4,62*,3,164*,+
COC(CNC(=O)[C@H](Cc1c[nH]c2ccccc12)NC1(C(=O)NC(c2ccccc2)c2ccccc2)CCCCC1)OC,-1,nt,-83,nt,-1,nt,nt
CCCCOc1cccc2c(=O)n(CC(=O)Nc3ccc4c(c3)OCCO4)ccc12,1,35*,-2,25*,-1,34*,38*
Nc1cc(-c2ccc(Cl)cc2)nn1S(=O)(=O)c1cccc2nsnc12,5,-3,-10,-12,2,nt,nt
COc1ccc2c(c1)CN1C(=O)N(C3CCCC3)S(=O)(=O)CC21 (stereo not given),1,nt,2,nt,-1,nt,nt
CC(C)C[C@@H]1COc2cc(Br)ccc2S(=O)(=O)N1Cc1cn(Cc2ccc(Br)cc2)nn1,2,nt,1,nt,2,nt,nt
CN(CCCOC(=O)CC1C=CCC1)C1CN(Cc2cn(Cc3ccccc3Cl)nn2)S(=O)(=O)C1 (stereo not given),-4,nt,-1,nt,4,nt,nt
COc1cc(C(=O)NC(C)c2ccc(-n3ccnc3)cc2)cc(OC)c1C (stereo not given),-7,0,5,5,-1,nt,nt
N#Cc1c(-c2ccc(Cl)cc2)ccn2nc(C3CCCCC3)nc12,-8,27*,-4,0,-9,5,nt
O=C(c1ccccc1Cl)N1CCC(Oc2cccnc2)CC1,-2,nt,6,nt,0,nt,nt
COc1ccccc1-c1csc(-n2ncc(C#N)c2N)n1,-4,41*,1,39*,1,66*,111*
COc1ccc(/C=C2\Oc3cc(OCC(N)=O)ccc3C2=O)cc1OC,-491,35*,1,32*,-378,47*,45*
Cn1c(=O)n(CCOc2ccc(Cl)cc2Cl)c2ccccc21,-1,40*,-4,30*,-2,47*,44*
SMILES,PLC-beta3 inh,ASAP1 GAP inh,sPLA2-III inh,ARFGAP1 inhibitor,PLC-gamma1 inh,ASAP1 GAP conf,ARFGAP1 confirm
Cc1ccc2nc(SCC(=O)N3CCC(Cc4ccccc4)CC3)nc(=O)n2c1,-14,26*,-4,59*,-5,41*,68*
CC(=O)C1=C(C)N(Cc2ccc(F)cc2)C(=S)NC1c1ccc(Cl)cc1 (stereo not given),-3,-5,3,11,1,nt,nt
O=C(Nc1ccc2oc(-c3cccnc3)nc2c1)c1ccc2c(c1)OCCO2,-68,27*,-8,42*,-59,38*,114*
CCN(CC)c1ccc(C(=C2C=CC(=[N+](CC)CC)C=C2)c2ccc(S(=O)(=O)O)cc2S(=O)(=O)[O-])cc1,-4,119*,-4,121*,-1,118*,132*
Cc1cc2oc3ccc(NCCCn4ccnc4)cc3c(=O)c2cc1C,-273,79*,-25,115*,-146,127*,+
CCOc1ccc(C(=O)Nc2cccc(-c3ccc(N4CCOCC4)nn3)c2)cc1OCC,-11,18,-3,18,-2,nt,nt
COc1ccc(CNS(=O)(=O)/C=C/c2ccccc2CNC(=O)OC(C)(C)C)cc1,-1,nt,-9,nt,-2,nt,nt
Nc1[nH]c(C(=O)c2ccccc2)c(-c2ccc(Br)cc2)c1C(=O)NC1CCCCC1,-6,-4,0,3,-1,nt,nt
CCc1ccc(/C=C/C(=O)NC2=NCCS2)cc1,5,nt,9,nt,3,nt,nt
O=C1CN(C(=O)COC(=O)c2ccc(Br)o2)c2ccccc2N1,-16,-2,17,1,-11,nt,nt
CCN(CC)CCOC(=O)c1ccc(N/C=C(/C#N)c2nc(-c3cc4ccccc4oc3=O)cs2)cc1,-81,72*,3,84*,-56,99*,134*
Cc1ccccc1C(=O)NNC(=O)c1cc(N)cc([N+](=O)[O-])c1,-3,16,12,3,-1,nt,nt
COc1cccc(NC(=O)Cn2nnc(C(=O)Nc3cc(Cl)ccc3OC)c2N)c1,-5,77*,-5,138*,1,109*,199*
COc1ccc2oc(=O)c(-c3csc(Nc4cccc(O)c4)n3)cc2c1,-309,32*,-18,17,-269,48*,nt
CCN1CCN(Cc2ccc(NC(=O)c3cccc(-c4ccc5nc(NC(=O)C6CC6)sc5n4)c3)cc2C(F)(F)F)CC1,-10,27*,-14,57*,-12,40*,51*
N#Cc1c(NC(=O)c2ccc(Br)o2)n(-c2ccccc2)c2nc3ccccc3nc12,-319,42*,-8,27*,-232,20,-1
C[C@@H]1COc2cc(Br)ccc2S(=O)(=O)N1Cc1cn(CCC2OCCO2)nn1,0,nt,-3,nt,2,nt,nt
O=C1C(N2CCOCC2)=C(n2nnc3ccccc32)C(=O)c2ccccc21,0,44*,6,31*,4,10,3
